The target in experiment [1] is Beta-secretase 1 (Homo sapiens) (UniProt P56817). The experiment is described as follows: Inhibition of human recombinant BACE1 at 2 uM. The procedure, abridged:
(§1)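 Recombinant human BACE1 enzymatic assay. Inhibition is expressed as the percent decrease in substrate cleaved by the enzyme.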

Experiment [2] shares this target. The experiment is described as follows: Inhibition of human recombinant BACE1 at 0.2 uM. Summed up: as §1

Numbered stars: 1 amine (or outer) side, 2 acyl side, 3 side chain; on linkers, the order of the positions; unused ones are H or OH. Square brackets hold non-standard residues; d marks the D form. Peptide text beside a SMILES is read from it. β3hPhe(2R-OH) = O=C([C@H](O)[C@H](Cc1ccccc1)N[*:1])[*:2]; X1 = O=C([C@H](O)[C@H](CSc1ccccc1)N[*:1])[*:2]

Beta-secretase 1 (Homo sapiens), sequence (P56817 whole entry): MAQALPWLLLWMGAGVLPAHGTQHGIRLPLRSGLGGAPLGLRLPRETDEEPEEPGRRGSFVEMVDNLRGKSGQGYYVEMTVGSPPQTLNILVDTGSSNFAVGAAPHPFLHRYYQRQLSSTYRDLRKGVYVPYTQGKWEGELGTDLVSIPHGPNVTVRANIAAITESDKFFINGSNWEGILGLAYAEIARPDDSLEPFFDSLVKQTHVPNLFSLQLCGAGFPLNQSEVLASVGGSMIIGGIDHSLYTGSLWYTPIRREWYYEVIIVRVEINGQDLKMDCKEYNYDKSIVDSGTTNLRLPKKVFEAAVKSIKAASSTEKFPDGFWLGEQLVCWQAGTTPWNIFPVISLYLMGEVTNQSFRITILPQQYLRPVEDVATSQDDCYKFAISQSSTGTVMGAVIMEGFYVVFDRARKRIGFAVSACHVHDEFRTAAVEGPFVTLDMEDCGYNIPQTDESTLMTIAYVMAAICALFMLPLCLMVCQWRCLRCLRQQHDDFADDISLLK

For `CC(C)C[C@H](NC(=O)[C@@H](NC(=O)[C@@H](N)CCC(=O)O)C(C)C)C(=O)N[C@@H](CSc1ccccc1)[C@@H](O)C(=O)N[C@@H](CC(=O)O)C(=O)N[C@@H](C)C(=O)N[C@@H](CCC(=O)O)C(=O)N[C@@H](Cc1ccccc1)C(=O)O` (H-EVL[X1]DAEF-OH), the inhibition in experiment [1] was determined as 82%; in experiment [2], 34%.
As to `CC(C)C[C@H](NC(=O)[C@@H](NC(=O)[C@@H](N)CCC(=O)O)C(C)C)C(=O)N[C@@H](CSc1ccccc1)[C@@H](O)C(=O)Nc1cccc(C(=O)O)c1`, the inhibition in experiment [1] came to 96%; in experiment [2] it was 57%.
In the case of `CC(C)C[C@H](NC(=O)[C@@H](NC(=O)[C@@H](N)CCC(=O)O)C(C)C)C(=O)N[C@@H](CSc1ccccc1)[C@@H](O)C(=O)N[C@@H](CC(=O)O)C(=O)O` (H-EVL[X1]D-OH), the inhibition in experiment [1] came to 69%.
In the case of `CC(C)C[C@H](NC(=O)[C@@H](NC(=O)[C@@H](N)CNC(=O)c1cc(N)cc(C(=O)O)c1)C(C)C)C(=O)N[C@@H](Cc1ccccc1)[C@@H](O)C(=O)Nc1cccc(C(=O)O)c1`, the inhibition in experiment [1] turned out to be 98%; in experiment [2], 80%.
Take `CC(C)C[C@H](NC(=O)[C@@H](NC(=O)[C@@H](N)CCC(=O)O)C(C)C)C(=O)N[C@@H](Cc1ccccc1)[C@@H](O)C(=O)N[C@@H](CC(=O)O)C(=O)N[C@@H](C)C(=O)N[C@@H](CCC(=O)O)C(=O)N[C@@H](Cc1ccccc1)C(=O)O` (H-EVL[β3hPhe(2R-OH)]DAEF-OH): the inhibition in experiment [2] is 32%.
Consider `CC(C)C[C@H](NC(=O)[C@@H](NC(=O)[C@@H](N)CNC(=O)c1cc(N)cc(C(=O)O)c1)C(C)C)C(=O)N[C@@H](CSc1ccccc1)[C@@H](O)C(=O)Nc1cccc(C(=O)O)c1`, for which the inhibition turned out to be 99% in experiment [1] and 86% in experiment [2].

These data come from ChEMBL document CHEMBL1146382, “Design and synthesis of BACE1 inhibitors containing a novel norstatine derivative (2R,3R)-3-amino-2-hydroxy-4-(phenylthio)butyric acid” (Bioorg Med Chem Lett, 2007).
